Activity calls are given as the source filed them. No cut-off for these calls is given here.
Legend:
[1] = biological target: T1, Free fatty acid receptor 1 (Homo sapiens, UniProt O14842); test: Agonist activity at human FFA1 expressed in CHO cells assessed as intracellular Ca2+ level at 100 nM measured for 90 secs by Fluo-4 AM-based FLIPR assay; assay type: functional, cell-based
Outline: (§1)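 CHO cells stably expressing human FFA1 (NM_005303), 15K cells/well, cultured overnight at 37 °C in 5% CO2. Cells were washed with HBSS, then loaded for 60 min at 37 °C with Fluo 4-AM 2.5 μg/mL, fatty acid-free BSA 0.1% and probenecid 2.5 mmol/L. Single screening concentration added and Ca2+ flux read on FLIPR Tetra for 90 s. Activity = (A−B)/(C−B)×100 against vehicle (B) and 10 μM γ-linolenic acid (C). Mean of three independent experiments.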

[2] = biological target: T1, Free fatty acid receptor 1; test: Agonist activity at human FFA1 expressed in CHO cells assessed as intracellular Ca2+ level at 300 nM measured for 90 secs by Fluo-4 AM-based FLIPR assay; assay type: functional, cell-based; outline: as §1
Mus musculus [3] = test: Decrease in plasma glucose level in ICR mouse at 20 mg/kg, po administered as single dose 30 mins prior to glucose challenge measured up to 120 mins by OGTT; assay type: functional, organism-based
Outline: (§2)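 Male ICR mice, 10 weeks old, fasted 12 h and randomized (n = 6/group). Single oral dose in 0.5% CMC (10 mL/kg), followed 30 min later by oral glucose 3 g/kg as a 30% solution. Tail-vein blood at −30, 0, 15, 30, 45, 60 and 120 min, glucose read with test strips. Mean ± SEM, two-tailed Student's t-test against vehicle.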

Mus musculus [4] = test: Antihyperglycemic activity in STZ-induced type 2 diabetic C57BL/6 mouse model at 20 mg/kg, po administered as single dose 30 mins prior to glucose challenge measured up to 120 mins by OGTT; assay type: functional, organism-based
Outline: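 Male C57BL/6 mice fed 45%-fat diet for 4 weeks, given STZ 80 mg/kg i.p., then kept on high-fat diet another 4 weeks; fasting glucose ≥11.1 mmol/L counted as diabetic. After a 12 h fast, n = 6/group, oral dose in 0.5% CMC, then 2 g/kg glucose (20% solution) orally 30 min later. Tail blood at −30, 0, 15, 30, 45, 60, 120 min, read with glucose strips.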

[5] = biological target: T1, Free fatty acid receptor 1; test: Agonist activity at human FFA1 expressed in CHO cells assessed as intracellular Ca2+ level measured for 90 secs by Fluo-4 AM-based FLIPR assay; assay type: functional, cell-based
Outline: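 Calcium flux in CHO cells stably expressing human FFA1, plated at 15K cells/well overnight, loaded 60 min at 37 °C with Fluo 4-AM (2.5 μg/mL), 0.1% fatty acid-free BSA and 2.5 mmol/L probenecid. Various concentrations added and read by FLIPR for 90 s. Response normalised to vehicle and 10 μM γ-linolenic acid. EC50 from concentration–response fit, mean of three independent determinations.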

Mus musculus [6] = test: Decrease in plasma glucose level in po dosed ICR mouse administered as single dose 30 mins prior to glucose challenge measured up to 120 mins by OGTT; assay type: functional, organism-based; outline: as §2
Mus musculus [7] = test: Toxicity in ICR mouse assessed as hypoglycemic effect at 80 mg/kg, po measured up to 180 mins; assay type: organism-based; details: in vivo, 3 h
Outline: (§3)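 Normal male ICR mice, 10 weeks, fasted overnight (12 h), n = 6 per group. Single oral dose in 0.5% CMC vehicle, no glucose load. Tail-tip blood glucose by test strips at 0, 30, 60, 90, 120 and 180 min after dosing. Mean ± SEM for six animals, Student's t-test.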

Mus musculus [8] = test: Toxicity in ICR mouse assessed as hypoglycemic effect at 15 mg/kg, po measured up to 180 mins; assay type: organism-based; details: in vivo, 3 h; outline: as §3

T1 sequence (O14842 whole entry): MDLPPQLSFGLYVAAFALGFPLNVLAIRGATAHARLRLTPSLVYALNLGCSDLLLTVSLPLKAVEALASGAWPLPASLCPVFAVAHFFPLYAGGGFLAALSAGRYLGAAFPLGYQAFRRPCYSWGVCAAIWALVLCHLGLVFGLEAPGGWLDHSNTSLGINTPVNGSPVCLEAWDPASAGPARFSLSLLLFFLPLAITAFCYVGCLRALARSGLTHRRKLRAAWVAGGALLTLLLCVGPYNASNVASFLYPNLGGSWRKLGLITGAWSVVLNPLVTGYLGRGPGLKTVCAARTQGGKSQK

Compound | Activity [1] [%] | Activity [2] [%] | also measured
O=C(O)CC1COc2cc(OCc3cccc(N4CCCC4)c3)ccc21 (stereo unspecified) | 43.7 | 56.3 | –
Cc1cc(OCCCS(C)(=O)=O)cc(C)c1-c1cccc(COc2ccc3c(c2)OC[C@H]3CC(=O)O)c1 | – | – | Activity (Mus musculus [3]): Active; Activity (Mus musculus [4]): Active
CCOc1ccc(COc2ccc3c(c2)OCC3CC(=O)O)cc1-n1c(C)ccc1C (stereo unspecified) | 54.6 | – | EC50 [5]: 0.0612 µM
COc1ccc(COc2ccc3c(c2)OCC3CC(=O)O)cc1-n1c(C)ccc1C (stereo unspecified) | 63.8 | – | EC50 [5]: 0.0347 µM; Activity (Mus musculus [6]): Dose-dependent effect; Activity (Mus musculus [7]): Non-toxic; Activity (Mus musculus [4]): Active
O=C(O)CC1COc2cc(OCc3cccc(N4CCSCC4)c3)ccc21 (stereo unspecified) | 38.2 | 52.2 | –
Cc1cc(C(=O)N(C)C)c(C)n1-c1cccc(COc2ccc3c(c2)OCC3CC(=O)O)c1 (stereo unspecified) | 25.7 | – | –
COc1ccc(Cl)cc1C(=O)NCCc1ccc(S(=O)(=O)NC(=O)NC2CCCCC2)cc1 [GLYBURIDE] | – | – | Activity (Mus musculus [8]): Toxic
Cc1cccc(C)c1-c1cccc(COc2ccc3c(c2)OCC3CC(=O)O)c1 (stereo unspecified) | 62.6 | 74.4 | EC50 [5]: 0.0384 µM
COCc1cc(C)n(-c2cccc(COc3ccc4c(c3)OCC4CC(=O)O)c2)c1C (stereo unspecified) | 31.7 | – | –
O=C(O)CC1COc2cc(OCc3cccc(N4CCOCC4)c3)ccc21 (stereo unspecified) | 41.2 | 55.7 | –
Cc1ccc(C)n1-c1cc(COc2ccc3c(c2)OCC3CC(=O)O)ccc1OCc1ccccc1 (stereo unspecified) | 40.8 | – | –
O=C(O)CC1COc2cc(OCc3cccc(N4CCS(=O)(=O)CC4)c3)ccc21 (stereo unspecified) | 8.28 | 25.9 | –
Cc1ccc(C)n1-c1cccc(COc2ccc3c(c2)OCC3CC(=O)O)c1 (stereo unspecified) | 59.9 | 71.3 | EC50 [5]: 0.0469 µM
O=C(O)CC1COc2cc(OCc3cccc(N4CCCCC4)c3)ccc21 (stereo unspecified) | 34.6 | 50.3 | –
O=C(O)CC1COc2cc(OCc3cccc(-n4cccc4)c3)ccc21 (stereo unspecified) | 28.6 | 41.9 | –

Reference: ChEMBL document CHEMBL3779832, “Discovery of novel pyrrole-based scaffold as potent and orally bioavailable free fatty acid receptor 1 agonists for the treatment of type 2 diabetes” (Bioorg Med Chem, 2016)
